Assays:
Mus musculus [1] = assay: AUC (0 to infinity) in BALB/C mouse plasma at 2 mg/kg, po administered as single dose by LC-MS/MS analysis; type: ADME, organism-based; design: dose 2 mg/kg, route oral, time infinity; conditions: in vivo
[2] = Oral bioavailability in cynomolgus monkey; type: ADME, organism-based, Macaca fascicularis; conditions: in vivo
[3] = Dissociation constant, pKa of the compound; type: physicochemical
[4] = Apparent permeability across apical to basolateral side in human Caco2 cells at 10 uM after 1 hr; type: ADME, cell-based; conditions: Caco-2
How it was run: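 Caco-2 monolayers; 10 µM compound in pH 7.4 HBSS added to apical side (A→B) or basolateral side (B→A), receiver holding pH 7.4 HBSS with 1% DMSO. Incubated 1 h at 37 °C, 5% CO2, 95% humidity. Drug amounts on both sides measured and permeability calculated for each direction.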

[5] = Volume of distribution at steady state in BALB/C mouse at 1 mg/kg, iv by LC-MS/MS analysis; type: ADME, organism-based; conditions: in vivo, read-out: Vdss
How it was run: (§1)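 Male BALB/C mice given single doses of 1 mg/kg iv (5% DMSO, 40% PEG400, 55% saline), or 2 or 14.5 mg/kg po (1% RC-591 in water). Blood taken at set times into sodium heparin and plasma separated at 4 °C; livers from po groups taken right after bleeding, rinsed and blotted. Plasma and liver levels measured by LC–MS/MS.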

[6] = Cmax in BALB/C mouse plasma at 1 mg/kg, iv administered as single dose by LC-MS/MS analysis; type: ADME, organism-based; design: dose 1 mg/kg, route intravenous; how it was run: as §1
[7] = Cmax in BALB/C mouse plasma at 2 mg/kg, po administered as single dose by LC-MS/MS analysis; type: ADME, organism-based; design: dose 2 mg/kg, route oral; how it was run: as §1
[8] = Cmax in BALB/C mouse plasma at 14.5 mg/kg, po administered as single dose by LC-MS/MS analysis; type: ADME, organism-based; design: dose 14.5 mg/kg, route oral; how it was run: as §1
Mus musculus [9] = assay: AUC (0 to infinity) in BALB/C mouse plasma at 1 mg/kg, iv administered as single dose by LC-MS/MS analysis; type: ADME, organism-based; design: dose 1 mg/kg, route intravenous, time infinity; conditions: in vivo
[10] = Oral bioavailability in BALB/C mouse at 2 mg/kg administered as single dose by LC-MS/MS analysis; type: ADME, organism-based; conditions: in vivo; how it was run: as §1
[11] = AUC (0 to t) in BALB/C mouse plasma at 14.5 mg/kg, po administered as single dose by LC-MS/MS analysis; type: ADME, organism-based; conditions: in vivo
[12] = Cmax in BALB/C mouse liver at 14.5 mg/kg, po administered as single dose by LC-MS/MS analysis; type: ADME, organism-based; design: dose 14.5 mg/kg, route oral; how it was run: as §1
[13] = AUC (0 to t) in BALB/C mouse liver at 14.5 mg/kg, po administered as single dose by LC-MS/MS analysis; type: ADME, organism-based; conditions: in vivo
[14] = Ratio of AUC (0 to t) in BALB/C mouse liver to plasma at 14.5 mg/kg, po administered as single dose by LC-MS/MS analysis; type: ADME, organism-based; conditions: read-out: Ratio AUC
[15] = Lipophilicity, log D of the compound; type: physicochemical; conditions: octanol/water

AUC (Mus musculus [1]): 490 ng·mL·h
bioavailability [2]: 57%
pKa [3]: 5.79
Papp A→B at 1 h, 10 µM [4]: 12.8 ×10⁻⁶ cm/s
Vd [5]: 2.07 L/kg
Cmax [6]: 466 ng/mL
Cmax [7]: 322 ng/mL
Cmax [8]: 2040 ng/mL
AUC (Mus musculus [9]): 398 ng·mL·h
bioavailability [10]: 62%
AUCt [11]: 4366 ng·mL·h
Cmax [12]: 11000 ng/mL
AUCt [13]: 17265 ng·mL·h
Kp [14]: 4
logD [15]: 1.28
Structure (SMILES): COCCCOc1cc2c(cc1OC)-c1cc(=O)c(C(=O)O)cn1[C@H](C(C)C)C2
